Bioassay records as filed in PubChem BioAssay.
Shown are actives, neighbours in structure and some others; about 2.6% of the full set was active somewhere.
Runt-SMMHC FRET: inhibitors of human RUNX1 Runt domain binding to CBFb-SMMHC; Q01196+Q13951; Cerulean-Runt/Venus-CBFb-SMMHC FRET ratio 530/480, 1 h; inhibition, % at 20 µM; 0.74% of 220,000 active; AID 1434;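 active = mean inhibition across duplicate retests at 20 µM reaching about 50%, limit read from the data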;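 note: 0% = DMSO wells and 100% = wells with excess untagged CBFb-SMMHC; inhibitors lower the FRET ratio by blocking Runt binding to CBFb-SMMHC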
Target sequence (Q01196 whole entry, looked up, the tested form may be a part): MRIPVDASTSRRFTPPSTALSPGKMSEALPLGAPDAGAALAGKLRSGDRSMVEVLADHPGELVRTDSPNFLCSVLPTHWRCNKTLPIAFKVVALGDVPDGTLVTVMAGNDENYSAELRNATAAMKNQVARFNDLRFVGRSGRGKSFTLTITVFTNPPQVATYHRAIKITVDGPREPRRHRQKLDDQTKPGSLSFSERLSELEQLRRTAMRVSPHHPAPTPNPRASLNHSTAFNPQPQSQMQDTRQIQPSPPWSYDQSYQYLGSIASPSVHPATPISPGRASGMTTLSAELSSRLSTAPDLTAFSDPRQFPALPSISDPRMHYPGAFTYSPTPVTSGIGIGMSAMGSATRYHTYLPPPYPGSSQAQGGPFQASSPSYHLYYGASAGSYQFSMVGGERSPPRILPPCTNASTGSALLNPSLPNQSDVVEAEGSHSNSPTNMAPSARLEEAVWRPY
Target sequence (Q13951 whole entry, looked up, the tested form may be a part): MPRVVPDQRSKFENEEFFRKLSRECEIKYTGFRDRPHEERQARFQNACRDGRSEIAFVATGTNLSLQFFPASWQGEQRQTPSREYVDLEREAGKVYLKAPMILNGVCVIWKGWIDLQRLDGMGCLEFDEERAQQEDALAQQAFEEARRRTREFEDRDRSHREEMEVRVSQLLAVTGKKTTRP
IMP-1 inhibitor: inhibitors of Pseudomonas aeruginosa IMP-1 metallo-beta-lactamase; purified IMP-1, nitrocefin hydrolysis, epi-absorbance fluorescence; inhibition, % at 5.6 µM; 0.45% of 290,000 active;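 active = inhibition above the mean plus 3 SD of all compounds in the same screening run, cut at about 4.5% in these data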;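 note: 0% = IMP-1 with DMSO and 100% = DMSO wells lacking enzyme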
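Assay system: purified recombinant IMP-1 beta-lactamase. Input: IMP-1 0.2 nM before substrate addition. Buffer or medium: Zinc- and detergent-supplemented HEPES buffer, pH 7.1. Schedule: 25 °C, 15 min preincubation, 25 min reaction. Signal: Epi-absorbance fluorescence, 480 nm excitation, 530 nm emission. Evaluation: percent inhibition from optical density relative to buffer-blank wells.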
VIM-2 inh: blocks Pseudomonas aeruginosa VIM-2 metallo-beta-lactamase | 0.89% of 290,000 active | AID 1527 | purified VIM-2, nitrocefin hydrolysis, epi-absorbance fluorescence | inhibition, % at 5.6 µM;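 active = inhibition above the mean of all tested compounds plus 3 SD, cutoff set per screening run, cut at about 7.5% in these data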;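 note: red hydrolysis product quenches plate fluorescence so inhibitors raise well fluorescence; 0% = enzyme with DMSO and 100% = DMSO without enzyme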
Runt-CBFb FRET: blocks binding of human RUNX1 Runt domain to CBFb; 0.46% of 220,000 active; Q01196+Q13951; inhibition, % at 20 µM; Cerulean-Runt/Venus-CBFb FRET ratio 530/480, 1 h; AID 1496;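 active = inhibition over about 50% at 20 µM in the single-dose screen, limit read from the data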;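 note: 0% = DMSO wells and 100% = excess unlabeled CBFb competitor control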
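test system = Cerulean-Runt domain fusion protein, energy donor | probe or stimulus = Venus-CBFb binding partner, 100 nM | incubation = two 1 h room-temperature incubations shielded from light | detection = fluorescence energy transfer, 422 nm excitation, 530/480 nm emission | measure = loss of energy transfer signal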
RanGTP-Imp inh: disruptors of Ran-importin-beta complex formation – biochemical, FRET, CFP-Ran, YFP-importin-beta, homogeneous, primary screen | cell-free CFP-Ran/YFP-importin-beta FRET ratio | inhibition, % (no concentration beside the values) | 1.1% of 300,000 active | AID 2216;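 active = more than half of the replicate wells show a fall in the fluorescence ratio signal beyond about 16%, limit read from the data, passing the limit was not always enough; inconclusive = exactly half of the replicate wells pass the set limit; inactive = fewer than half of replicates pass the limit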;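 note: 0% = DMSO wells and 100% = Ran loaded with GDP instead of GTP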
Starred values were filed as active, the others as inactive; ? = inconclusive; nt = not tested or not shown.

SMILES | Runt-SMMHC FRET | IMP-1 inhibitor | VIM-2 inh | Runt-CBFb FRET | RanGTP-Imp inh
CN(C)S(=O)(=O)c1cccc(NC(=O)c2cccc(S(=O)(=O)N3CCCCC3)c2)c1 | nt | nt | nt | nt | 0
CC(C)n1cc(C(=O)NC2CC(C)(C)Cc3c2cnn3-c2ccccc2)cn1 (stereo not drawn) | nt | -1 | -2 | nt | 5
COc1cccc2sc3ccc(NCCC4CCCN4C)cc3c(=O)c12 (stereo not drawn) | nt | -1 | 8.4* | nt | -243
COc1ccc(-c2cc(OC(=O)c3ccc(F)cc3)c3c(C)oc(C)c3c(=O)c2)cc1 | -13 | 4.9* | -2 | 1 | nt
Clc1cccc(Cl)c1CSc1nnc([C@@H]2CCCN2)o1 | 2 | 5.0* | 1 | -2 | -2
COC(=O)c1ccccc1NC(=S)NC(=O)COc1ccccc1Cl | 0 | -5 | -4 | -2 | 0
COC(=O)c1cc(OC)c(OC)cc1N=CC1=C(O)CC(C)(C)CC1=O | 39 | 5.1* | 1 | 2 | 0
COC(=O)N1CCc2c(sc(NC(=O)C3COc4ccccc4O3)c2C(N)=O)C1 (stereo not drawn) | nt | nt | nt | nt | -1
CC1CCN(CCCNC(=O)C2CC(=O)N(CCc3ccccc3)C2)CC1 (stereo not drawn) | nt | -4 | -4 | nt | -1
CCOc1ccc(C2C(C(=O)C3CC3)N3C=C(C#N)C=CC3C2(C#N)C#N)cc1 (stereo not drawn) | 1 | -2 | -2 | 2 | 30*
CSCC[C@H](NC(=O)[C@@H]1Cc2ccccc2CN1)C(=O)NC[C@H]1CC[C@H](C(=O)O)CC1 | nt | -3 | -4 | nt | -2
COc1ccc(N2C3=C(C(=O)CC(C)(C)C3)C(c3ccccc3OC)C3=C2CC(C)(C)CC3=O)cc1 | 81* | -2 | -1 | 15 | 149*
CCOc1ccc(N(CC(=O)Nc2ccc(OC)cc2)C2=NC3CS(=O)(=O)CC3S2)cc1 (stereo not drawn) | nt | -1 | -2 | nt | -1
CCn1c2nc(SCCN3CCOCC3)nnc2c2cc(C)cc(C)c21 | nt | -4 | 12* | nt | -1
CCC(C)NC(=O)c1ccccc1C(=O)NC(C)CC (stereo not drawn) | -2 | 6.1* | -1 | 2 | 2
Cc1cccc2c1NC1(CCCC1)CC2C (stereo not drawn) | -2 | -1 | -1 | 0 | -3
CCc1c(C)c(C#N)c2nc3ccccc3n2c1-n1nc(C)cc1C | -63 | -1 | -2 | -20 | -4
Cc1occc1C(=O)NNC1=CC(=O)CC(C)(C)C1 | 0 | -4 | -4 | 2 | 26*
O=c1oc(-c2ccccc2)cc(Cl)c1Cl | nt | -4 | -1 | nt | -4
O=C(OC(C(=O)O)C(OC(=O)c1ccccc1)C(=O)NCc1ccccc1)c1ccccc1 (stereo not drawn) | 0 | 6.4* | 1 | nt | -1
O=C(c1ccc(Cl)c(S(=O)(=O)N2CCCCCC2)c1)N1CCCC1 | -2 | -2 | 0 | 2 | ?
Cc1cc(C)c(C(=O)NC2CCCc3c2cnn3-c2ccc(C)c(C)c2)c(=O)[nH]1 (stereo not drawn) | nt | 2 | 0 | nt | 1
Cc1cccc2c3nc4ccccc4nc3n(C)c12 | nt | -3 | 9.7* | nt | -1
CCOC(=O)c1cnc2c(C)c(C)ccc2c1NCCN1CCOCC1 | nt | -2 | 8.6* | nt | ?
COC(=O)/C(C#N)=C/c1c(N2CCN(C)CC2)nc2ccccn2c1=O | nt | -2 | 1 | nt | 107*
SMILES | Runt-SMMHC FRET | IMP-1 inhibitor | VIM-2 inh | Runt-CBFb FRET | RanGTP-Imp inh
COc1ccc(C)cc1N(CC(=O)O)S(=O)(=O)c1ccc(C)cc1 | 0 | -4 | -4 | 2 | -3
CC(C)C[C@H](NC(=O)N1CCn2c1nc1ccccc12)C(=O)NCC1CCCO1 (stereo partly drawn) | nt | -1 | -3 | nt | 21*
CCc1ccc(NC(=O)CN(c2cc(C)cc(C)c2)S(=O)(=O)c2c(C)[nH]c(=O)[nH]c2=O)cc1 | nt | -1 | -1 | nt | 21*
CCCCn1c(=O)cc(C)n(-c2ccccc2)c1=O | nt | nt | nt | nt | -2
C[n+]1ccc(/C=C/c2c[nH]c3ccc(F)cc23)cc1 | nt | 4.6* | 6 | nt | -156
Cc1ccc2cc3c(NC(=O)C4CCCO4)nn(CC(C)C)c3nc2c1 (stereo not drawn) | 32 | 0 | -3 | 21 | 31*
COc1cc(/C=C(\C#N)C(=O)NC2CCCCC2)ccc1OCc1ccc(C(=O)O)cc1 | 2 | -1 | -1 | 1 | 21*
CCCCC(NC(=O)Cc1c(C)c2cc3c(-c4ccccc4)coc3c(C)c2oc1=O)C(=O)O (stereo not drawn) | nt | -4 | 8.5* | nt | 6
O=C(CN1C(=O)CSc2ccc(S(=O)(=O)N3CCOCC3)cc21)NCCCN1CCCCC1 | nt | -1 | 0 | nt | ?
CCC(=O)Nc1sc2c(c1C(=O)OC)CCN(Cc1ccccc1)C2 | nt | -2 | 3 | nt | 92*
CCOC(=O)CN1C(=O)N[C@@H](c2cccs2)C(C(=O)OC)=C1C | nt | nt | nt | nt | 8
COC(=O)c1ccc(C(=O)OC)c(NC(=S)N2CCCC(C)C2)c1 (stereo not drawn) | 34 | -3 | 1 | 17 | 54*
CC(=O)OCCCN1C(=O)c2cccc3cc(Br)cc(c23)C1=O | nt | 0 | 12* | nt | 4
CN1c2ccccc2Oc2nnc(Cl)cc21 | 8 | -1 | 3 | 3 | 11
COc1ccccc1N=c1oc2cc(O)ccc2cc1C(N)=O | 42 | 0 | -1 | 10 | 179*
CCn1nc(NC(=O)C2CCCO2)c2cc3cccc(C)c3nc21 (stereo not drawn) | 81* | -4 | 1 | 48 | 58*
O=C1OC(c2ccc(Cl)cc2)=C/C1=C/c1cccnc1 | nt | -2 | -4 | nt | 4
Cn1c(C(=O)NCCN2CCOCC2)cc2c(=O)n(C)c3ccccc3c21 | -1 | -3 | 13* | 3 | ?
COc1ccc(CCC(=O)Nc2nnc(C(C)(C)C)s2)cc1 | nt | -1 | 0 | nt | 1
S=C(Nc1ccccc1)N1CCC(Cc2ccccc2)CC1 | nt | -3 | -4 | nt | -3
CC(C)c1ccc(/C=C2\SC(=O)N(CC(=O)NC3C=CS(=O)(=O)C3)C2=O)cc1 (stereo not drawn) | nt | -1 | -1 | nt | 7
CCn1c2ccccc2c(=O)c2ccccc21 | 91* | -3 | 5 | 20 | 145*
COc1ccc(CN2C=C3C(=O)C(C)(OC(=O)CCc4ccccc4)C(=O)C=C3C=C2c2ccc(C#N)cc2)cc1 (stereo not drawn) | 1 | nt | nt | 6 | 0
O=C1N/C(=C/c2ccc(N3CCOCC3)o2)C(=O)N1c1ccccc1 | 20 | -3 | -2 | 34 | nt
Cc1c(CC(=O)O)c(=O)oc2cc3occ(-c4ccc(F)cc4)c3cc12 | nt | 0 | 1 | nt | 7
CCS(=O)(=O)N1CCN(Cc2ccncc2)CC1 | 0 | -3 | -4 | 0 | 1
Cn1ccsc1=NC(=O)c1cccc(C#N)c1 | nt | 0 | 1 | nt | 0
